Converted amounts (≈) assume the structure as drawn. The source made the active and inactive calls. The calls are words filed in the database; no cut-off is given here.
What was measured:
[1] = system: Candida albicans; assay: Antifungal activity against fluconazole-sensitive Candida albicans SC5314 after 24 hrs by serial dilution method; type: functional; conditions: SC5314, 24 h
[2] = system: Candida parapsilosis; assay: Antifungal activity against Candida parapsilosis ATCC 22019 after 24 hrs by serial dilution method; type: functional; conditions: Lodderomyces parapsilosis, ATCC 22019, 24 h
[3] = system: Cryptococcus neoformans; assay: Antifungal activity against Cryptococcus neoformans 32609 after 72 hrs by serial dilution method; type: functional; conditions: Cryptococcus neoformans, 32609, 72 h
[4] = system: Nakaseomyces glabratus; assay: Antifungal activity against Candida glabrata 537 after 24 hrs by serial dilution method; type: functional; conditions: Nakaseomyces glabratus, 537, 24 h
[5] = system: Aspergillus fumigatus; assay: Antifungal activity against Aspergillus fumigatus 07544 after 7 days by serial dilution method; type: functional; conditions: Aspergillus fumigatus, 07544, 168 h
[6] = system: Trichophyton rubrum; assay: Antifungal activity against Trichophyton rubrum Cmccftla after 7 days by serial dilution method; type: functional; conditions: 168 h
[7] = system: Nannizzia gypsea; assay: Antifungal activity against Microsporum gypseum Cmccfmza after 7 days by serial dilution method; type: functional; conditions: 168 h
[8] = system: Candida albicans; assay: Fungicidal activity against fluconazole-sensitive Candida albicans SC5314 at 32 ug/ml after 12 to 48 hrs; type: functional, organism-based
Method in brief: (§1)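 Time-kill: C. albicans (SC5314 or 103) inoculated at 10^5 CFU/mL, untreated or with drug (2–32 μg/mL; fluconazole 32 μg/mL reference); CFU/mL counted after 0, 12, 24 and 48 h.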

[9] = system: Candida albicans; assay: Antifungal activity against fluconazole-sensitive Candida albicans SC5314 assessed as cell membrane damage at 8 ug/ml after 8 hrs by TEM analysis; type: functional, organism-based
Method in brief: (§2)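 Transmission electron microscopy of C. albicans SC5314 cells exposed to 8 μg/mL drug for 8 h; untreated cells as reference; cell wall, membrane, cytoplasm and vacuole morphology inspected.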

[10] = system: Candida albicans; assay: Antifungal activity against fluconazole-sensitive Candida albicans SC5314 assessed as abnormal cell shape at 8 ug/ml after 8 hrs by TEM analysis; type: functional, organism-based; method in brief: as §2
[11] = system: Candida albicans; assay: Antifungal activity against fluconazole-sensitive Candida albicans SC5314 assessed as change in ergosterol composition at 8 ug/ml after 24 hrs by GC-MS analysis (reference value: 90%); type: functional
Method in brief: (§3)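 C. albicans SC5314 exposed to 8 μg/mL for 24 h, sterols analysed by GC-MS with cholesterol internal standard; each sterol expressed as % of total sterol fraction versus no-drug control; average of three independent experiments.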

[12] = system: Candida albicans; assay: Antifungal activity against fluconazole-sensitive Candida albicans SC5314 assessed as change in obtusifoliol composition at 8 ug/ml after 24 hrs by GC-MS analysis relative to control; type: functional; method in brief: as §3
[13] = system: Candida albicans; assay: Antifungal activity against fluconazole-sensitive Candida albicans SC5314 assessed as change in lanosterol composition at 8 ug/ml after 24 hrs by GC-MS analysis (reference value: 1.5%); type: functional; method in brief: as §3
[14] = system: Candida albicans; assay: Antifungal activity against fluconazole-sensitive Candida albicans SC5314 assessed as change in eburicol composition at 8 ug/ml after 24 hrs by GC-MS analysis relative to control; type: functional; method in brief: as §3
[15] = system: Candida albicans; assay: Antifungal activity against fluconazole-sensitive Candida albicans SC5314 assessed as change in sterol composition at 8 ug/ml after 24 hrs by GC-MS analysis (reference value: 8.5%); type: functional; method in brief: as §3
[16] = system: Candida tropicalis; assay: Antifungal activity against Candida tropicalis after 7 days by serial dilution method; type: functional; conditions: 168 h
[17] = system: Pichia kudriavzevii; assay: Antifungal activity against Candida krusei 0710397 after 7 days by serial dilution method; type: functional; conditions: Pichia kudriavzevii, 0710397, 168 h
[18] = system: Candida albicans; assay: Fungicidal activity against fluconazole-sensitive Candida albicans SC5314 assessed as reduction in fungi density after 24 hrs; type: functional, organism-based; method in brief: as §1
[19] = system: Candida albicans; assay: Antifungal activity against fluconazole-resistant Candida albicans 103 after 24 hrs by serial dilution method; type: functional; conditions: Candida albicans, 103, 24 h
[20] = system: Candida albicans; assay: Inhibition of biofilm formation of fluconazole-sensitive Candida albicans SC5314 at 64 ug/ml after 48 hrs by XTT assay relative to control; type: functional
Method in brief: (§4)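 Biofilm formation by C. albicans SC5314 or 103 in presence of 2–64 μg/mL drug (fluconazole 64 μg/mL reference); quantified by XTT reduction as % of blank control; mean ± standard deviation of three independent experiments, ANOVA and Student t test.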

[21] = system: Candida albicans; assay: Inhibition of biofilm formation of fluconazole-resistant Candida albicans 103 at 64 ug/ml after 48 hrs by XTT assay; type: functional, organism-based; method in brief: as §4
[22] = system: Candida albicans; assay: Inhibition of hyphal growth of fluconazole-sensitive Candida albicans SC5314 at 8 ug/ml after 16 hrs by light microscopic analysis; type: functional, organism-based
Method in brief: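 C. albicans SC5314 incubated in RPMI 1640 liquid medium at 37 °C for 16 h with or without drug (2–8 μg/mL); hyphal, pseudohyphal or yeast morphology scored microscopically against blank control.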

[23] = system: Candida albicans; assay: Antifungal activity against fluconazole-resistant Candida albicans 100 after 24 hrs by serial dilution method; type: functional; conditions: Candida albicans, 100, 24 h
[24] = system: Candida albicans; assay: Antifungal activity against fluconazole-resistant Candida albicans 07109 after 24 hrs by serial dilution method; type: functional; conditions: Candida albicans, 07109, 24 h
[25] = system: Candida albicans; assay: Antifungal activity against fluconazole-resistant Candida albicans 805 after 24 hrs by serial dilution method; type: functional; conditions: Candida albicans, 805, 24 h

Cc1ccc2c(c1)[C@@H]1CN(C)CC[C@@H]1N2C(=O)c1ccc2ccccc2c1
MIC80 [1]: 32 µg/mL (≈ 89.8 µM)
MIC80 [2]: 16 µg/mL (≈ 44.9 µM)
MIC80 [3]: 8 µg/mL (≈ 22.4 µM)
MIC80 [4]: > 64 µg/mL
MIC80 [5]: > 64 µg/mL
MIC80 [6]: 16 µg/mL (≈ 44.9 µM)
MIC80 [7]: 32 µg/mL (≈ 89.8 µM)
Activity [8]: Active

OC(Cn1cncn1)(Cn1cncn1)c1ccc(F)cc1F [FLUCONAZOLE]
Activity [9]: Active
Activity [10]: Active
Activity [11]: 0.6%
Activity [12]: 6.5%
Activity [13]: 5.9%
Activity [14]: 82.2%
Activity [15]: 4.8%
MIC80 [16]: 1 µg/mL (≈ 3.27 µM)
MIC80 [17]: 4 µg/mL (≈ 13.1 µM)
MIC80 [1]: 0.5 µg/mL (≈ 1.63 µM)
MIC80 [2]: 2 µg/mL (≈ 6.53 µM)
MIC80 [3]: 2 µg/mL (≈ 6.53 µM)
MIC80 [4]: 0.5 µg/mL (≈ 1.63 µM)
MIC80 [5]: > 64 µg/mL
MIC80 [6]: 4 µg/mL (≈ 13.1 µM)
MIC80 [7]: 1 µg/mL (≈ 3.27 µM)
Activity [8]: Active
Activity [18]: inactive
MIC80 [19]: 4 µg/mL (≈ 13.1 µM)
inhibition [20]: inactive
inhibition [21]: inactive
growth inhibition (GI) [22]: inactive
MIC80 [23]: > 1020 µg/mL
MIC80 [24]: > 1020 µg/mL
MIC80 [25]: > 1020 µg/mL

From ChEMBL document CHEMBL3286225, “Novel carboline derivatives as potent antifungal lead compounds: design, synthesis, and biological evaluation” (ACS Med Chem Lett, 2014)
